Legend:
Type in all cases: functional
SF-295 = assay: Cytotoxicity against CNS SF-295 cell lines; details: Homo sapiens
Summary of the method: (§1)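 NCI human tumor cell line screen. Growth inhibition was read across a test range of 10^-4 to 10^-8 M. GI50 is the concentration giving 50% growth inhibition.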

DU-145 = assay: Cytotoxicity against prostate DU-145 cell lines; details: Homo sapiens; summary of the method: as §1
MDA-MB-435 = assay: Cytotoxicity against breast MDA-MB-435 cell lines; details: Homo sapiens; summary of the method: as §1
CCRF-CEM = assay: Cytotoxicity against leukemia CCRF-CEM cell lines; details: Homo sapiens; summary of the method: as §1
NCI-H23 = assay: Cytotoxicity against lung NCI-H23 cell lines; details: Homo sapiens; summary of the method: as §1
OVCAR-5 = assay: Cytotoxicity against ovarian OVCAR-5 cell lines; details: Homo sapiens; summary of the method: as §1
COLO 205 = assay: Cytotoxicity against colon […] cell lines; details: Homo sapiens; summary of the method: as §1
LOX IMVI = assay: Cytotoxicity against melanoma LOXIMVI cell lines; details: Homo sapiens; summary of the method: as §1
[1] = test system: Panel (Carcinoma cell lines); assay: Mean graph midpoint growth inhibition of human cancer cell lines
Summary of the method: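 Mean graph midpoint: the average GI50 across all human cancer cell lines successfully tested (~55) in the NCI screen. Values below or above the 10^-4 to 10^-8 M test range were set to the minimum (10^-8 M) or maximum (10^-4 M) concentration screened.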

SN12C = assay: Cytotoxicity against renal SN12C cell lines; details: Homo sapiens; summary of the method: as §1

| SMILES | GI50 (SF-295) | GI50 (DU-145) | GI50 (MDA-MB-435) | GI50 (CCRF-CEM) | GI50 (NCI-H23) | GI50 (OVCAR-5) | GI50 (COLO 205) | GI50 (LOX IMVI) | MGM [1] | GI50 (SN12C) |
| --- | --- | --- | --- | --- | --- | --- | --- | --- | --- | --- |
| Cc1ccc(/N=C2\C(=O)C3=C(OC(C)(C)CC3)c3ccccc32)cc1 | 1260 nM | 1760 nM | 190 nM | 2560 nM | 920 nM | 2030 nM | 1800 nM | 300 nM | 0.89 µM | 460 nM |
| CC1(C)CCC2=C(O1)c1ccccc1C(=O)C2=O [LAPACHONE] | 1540 nM | 1740 nM | 21400 nM | 1410 nM | 760 nM | 1820 nM | 1780 nM | 310 nM | 1.12 µM | 1450 nM |
| COc1ccc(/N=C2\C(=O)C3=C(OC(C)(C)CC3)c3ccccc32)cc1 | 880 nM | 870 nM | 96 nM | 1540 nM | 1170 nM | 12300 nM | 1020 nM | 890 nM | 1.15 µM | 900 nM |
| CC1(C)CCC2=C(O1)c1ccccc1/C(=N/c1ccc([N+](=O)[O-])cc1)C2=O | 14900 nM | 16800 nM | 15800 nM | 19600 nM | 18300 nM | 14500 nM | 16800 nM | 7590 nM | 15.5 µM | 15900 nM |
| CC1(C)CCC2=C(O1)c1ccccc1/C(=N/c1ccccc1)C2=O | 1860 nM | 1560 nM | 200 nM | 1550 nM | 1230 nM | 1810 nM | 1550 nM | 220 nM | 1.17 µM | 1120 nM |

— ChEMBL document CHEMBL1134690, “Preparation and cytotoxicity toward cancer cells of mono(arylimino) derivatives of beta-lapachone” (2001)
